One assay deals with MDA-MB-435. Description: Cytotoxicity against human MDA-MB-435 cells assessed as growth inhibition at 10 uM after 48 hrs by SRB assay. The following applies: MDA-MB-435, 48 h, read-out: GI. It is filed as functional. An outline of the steps: (§1)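 Single-dose NCI 60-cell screen at 10 µM with 48 h exposure and sulforhodamine B read-out. Values are percentage growth per cell line. A summary ratio counts cell lines with 0–50% growth over all cell lines tested.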

For the next assay, the system named is SR. Kind of assay: Cytotoxicity against human SR cells assessed as growth inhibition at 10 uM after 48 hrs by SRB assay. The assay is classed as functional. Particulars: read-out: GI. An outline of the steps:
as §1
For orientation: The SRB assay estimates cell density from bound dye.

For another assay, the species on record is Ovis aries. Description: Inhibition of sheep brain tubulin assembly at 100 uM by DAPI staining-based fluorescence assay. An outline of the steps:
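Tubulin from sheep brain, purified by two assembly–disassembly cycles, at about 2–3 mg/mL in 0.1 M MES, 0.5 mM MgCl2, 1 mM EGTA, 1 mM GTP, pH 6.6. Assembly followed by DAPI fluorescence at 37 °C. Single-point inhibition tested at 100 µM. IC50 is the concentration halving the assembly rate relative to no compound, mean of two experiments, with reference inhibitors run the same day.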

The next assay has as its system MDA-MB-468. Description: Cytotoxicity against human MDA-MB-468 cells assessed as growth inhibition at 10 uM after 48 hrs by SRB assay. The assay is classed as functional. Particulars: MDA-MB-468, 48 h, read-out: GI. An outline of the steps: as §1
For the next assay, the system named is NCI/ADR-RES. Description: Cytotoxicity against human NCI/ADR-RES cells assessed as growth inhibition at 10 uM after 48 hrs by SRB assay. It is filed as functional. Particulars: read-out: GI. Summed up: as §1
A further assay relates to PC-3. Description: Cytotoxicity against human PC3 cells assessed as growth inhibition at 10 uM after 48 hrs by SRB assay. It is filed as functional. The following applies: PC-3, 48 h, read-out: GI. Summed up: as §1
Another assay deals with UO-31. Description: Cytotoxicity against human UO31 cells assessed as growth inhibition at 10 uM after 48 hrs by SRB assay. The following applies: UO-31, 48 h, read-out: GI. The assay is classed as functional. Summed up:
as §1

Another assay deals with UACC-257. Kind of assay: Cytotoxicity against human UACC257 cells assessed as growth inhibition at 10 uM after 48 hrs by SRB assay. Particulars: UACC-257, 48 h, read-out: GI. It is filed as functional. Summed up:
as §1

For another assay, the system named is SW-620. Kind of assay: Cytotoxicity against human SW620 cells assessed as growth inhibition at 10 uM after 48 hrs by SRB assay. The assay is classed as functional. Particulars: SW-620, 48 h, read-out: GI. Summed up:
as §1

For a further assay, the system named is HCC 2998. Kind of assay: Cytotoxicity against human HCC2998 cells assessed as growth inhibition at 10 uM after 48 hrs by SRB assay. It is filed as functional. The following applies: HCC 2998, 48 h, read-out: GI. Summed up:
as §1

A further assay deals with KM12. Description: Cytotoxicity against human KM12 cells assessed as growth inhibition at 10 uM after 48 hrs by SRB assay. Particulars: KM12, 48 h, read-out: GI. The assay is classed as functional. An outline of the steps:
as §1

In a further assay the test system is SNB-75. Kind of assay: Cytotoxicity against human SNB75 cells assessed as growth inhibition at 10 uM after 48 hrs by SRB assay. It is filed as functional. The following applies: SNB-75, 48 h, read-out: GI. Summed up:
as §1

For a further assay, the system named is HOP-62. Description: Cytotoxicity against human HOP62 cells assessed as growth inhibition at 10 uM after 48 hrs by SRB assay. The following applies: HOP-62, 48 h, read-out: GI. The assay is classed as functional. An outline of the steps: as §1
For the next assay, the system named is NCI-H522. Kind of assay: Cytotoxicity against human NCI-H522 cells assessed as growth inhibition at 10 uM after 48 hrs by SRB assay. It is filed as functional. The following applies: NCI-H522, 48 h, read-out: GI. Summed up:
as §1

The next assay relates to MCF7. Description: Cytotoxicity against human MCF7 cells assessed as growth inhibition at 10 uM after 48 hrs by SRB assay. The assay is classed as functional. The following applies: MCF7, 48 h, read-out: GI. An outline of the steps: as §1
The subject of the next assay is M14. Description: Cytotoxicity against human M14 cells assessed as growth inhibition at 10 uM after 48 hrs by SRB assay. Particulars: M14, 48 h, read-out: GI. It is filed as functional. An outline of the steps:
as §1

Another assay has as its system HCT-15. Description: Cytotoxicity against human HCT15 cells assessed as growth inhibition at 10 uM after 48 hrs by SRB assay. It is filed as functional. The following applies: HCT-15, 48 h, read-out: GI. An outline of the steps: as §1
For another assay, the system named is K562. Description: Cytotoxicity against human K562 cells assessed as growth inhibition at 10 uM after 48 hrs by SRB assay. The following applies: K562, 48 h, read-out: GI. The assay is classed as functional. An outline of the steps: as §1
Another assay has as its system HL-60(TB). Description: Cytotoxicity against human HL-60(TB) cells assessed as growth inhibition at 10 uM after 48 hrs by SRB assay. The assay is classed as functional. The following applies: HL-60, 48 h, read-out: GI. An outline of the steps:
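Single high dose of 10 µM in the NCI 60-cell disease-oriented human tumour panel, with 48 h exposure and sulforhodamine B read-out of percentage growth.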

One may read the inhibition as the change of the read-out against control, counted positive when it falls. Read a high inhibition as strong suppression. Consider `COc1cc(C(=O)c2cc(OC)c(O)c(OC)c2)c(OC)cc1F`, for which the inhibition of growth at 10 µM with MDA-MB-435 came to 21%; with SR, 22%. This compound returned an inhibition in the assay listed under Ovis aries of 48%.
As to `COc1ccc(C(=O)c2cc(F)c(F)c(OC)c2F)c(OC)c1NC(C)=O`, the inhibition of growth at 10 µM was found to be 81% in the assay on MDA-MB-468; 55% in the assay with NCI/ADR-RES; 27% with PC-3; 30% with UO-31; 21% in the assay on UACC-257; 37% in the assay with SW-620. In addition, the inhibition of growth at 10 µM amounted to 31% with HCC 2998; 57% in the assay on KM12; 44% in the assay on SNB-75; 30% with HOP-62; 83% with NCI-H522; 49% with SR. This compound yielded an inhibition in the assay listed under Ovis aries of 39%.
For `COc1ccc(C(=O)c2ccc(OC)c(N)c2OC)cc1F`, the inhibition of growth at 10 µM amounted to 52% in the assay on MCF7; 43% in the assay with M14; 53% in the assay with HCT-15; 71% in the assay on K562; 49% in the assay with HL-60(TB); 100% in the assay with MDA-MB-435. Also, the inhibition of growth at 10 µM stood at 81% in the assay with MDA-MB-468; 77% with SW-620; 72% in the assay with HCC 2998; 59% in the assay on KM12; 45% with NCI-H522; 61% in the assay on SR. This compound gave an inhibition in the assay filed under Ovis aries of 45%.
As to `COc1ccc(C(O)c2cc(F)c(F)c(OC)c2F)cc1O` (stereo not given), the inhibition of growth at 10 µM stood at 41% in the assay on K562; 35% in the assay on NCI/ADR-RES; 26% in the assay on KM12; 53% with NCI-H522; 33% in the assay on SR. The inhibition in the assay filed under Ovis aries turned out to be 49%.

These data come from ChEMBL document CHEMBL2384929, “Synthesis and biological evaluation of fluoro analogues of antimitotic phenstatin” (Bioorg Med Chem, 2013).
